Results on three compounds are retold here after ChEMBL document CHEMBL1135477, “Antifungal agents. 10. New derivatives of 1-[(aryl)[4-aryl-1H-pyrrol-3-yl]methyl]-1H-imidazole, synthesis, anti-candida activity, and quantitative structure-analysis relationship studies” (J Med Chem, 2002).

The structures appear in SMILES notation. In brackets after ≈: the same amount, converted by molar mass.

Format in all cases: functional
In series [1] the target is Lanosterol 14-alpha demethylase (Candida albicans (strain SC5314 / ATCC MYA-2876) (Yeast), UniProt P10613). Put plainly: Anticandida activity- (MIC90 compound) / (MIC90 bifonazole).
Series [2] deals with Candida. Put plainly: Tested in vitro for antifungal activity against Candida species. at pH 7.2; (percent of resistant species at 256 ug/mL). In outline: (§1)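 Broth serial-dilution test in Sabouraud broth at pH 7.2 or 5.8, against 3 fresh clinical non-albicans isolates (two C. glabrata, one C. krusei). Inocula were 10³/mL, pre-grown 18 h at 37 °C. Compound was twofold-diluted over 0.25–256 µg/mL and read at 24 h, 37 °C for visible growth.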

In series [3] the test system is Candida albicans. Put plainly: In vitro antifungal activity against 40 strains of Candida albicans at pH 7.2. In outline:
(§2)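 Broth serial-dilution MIC against 40 clinical C. albicans isolates from hospitalized patients, grown in Sabouraud broth at pH 7.2 or 5.8. Cells were pre-grown 18 h at 37 °C, inoculated at 10³/mL, and read at 24 h, 37 °C. Doubling dilutions ran 0.25–256 μg/mL from a DMSO/water solution. MIC was the lowest concentration with no visible growth against a DMSO/water blank.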

Series [4] deals with Candida albicans. The experiment in a line: In vitro antifungal activity against 40 strains of Candida albicans at pH 5.8; value ranges from 128 to >256. In outline: as §2
Series [5] deals with Candida albicans. The experiment in a line: In vitro antifungal activity against 40 strains of Candida albicans at pH 5.8; (percent of resistant species at 256 ug/mL). The essentials: (§3)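 Broth serial-dilution test in Sabouraud broth at pH 7.2 or 5.8, against 40 fresh clinical C. albicans isolates from hospitalized patients. Inocula were 10³/mL, pre-grown 18 h at 37 °C in Sabouraud dextrose broth. Compound from a DMSO/water stock was twofold-diluted over 0.25–256 µg/mL. Visible growth was read at 24 h, 37 °C.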

The subject of series [6] is Candida albicans. The experiment in a line: In vitro antifungal activity against 40 strains of Candida albicans at pH 5.8. The essentials: as §2
Series [7] has as its system Candida albicans. The experiment in a line: In vitro antifungal activity against 40 strains of Candida albicans at pH 7.2; minimum inhibitory concentration value ranges from 128 to >256. In outline:
as §2

Series [8] relates to Candida albicans. Put plainly: In vitro antifungal activity against 40 strains of Candida albicans at pH 7.2; (percent of resistant species at 256 ug/mL). In outline: as §3
In series [9] the test system is Candida. The experiment in a line: Tested in vitro for antifungal activity against Candida species. at pH 7.2. In outline:
(§4)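 Fresh clinical isolates (two C. glabrata, one C. krusei) were pre-grown 18 h at 37 °C in Sabouraud dextrose broth. Broth double-dilution was run in Sabouraud broth at pH 5.8 or 7.2 over 0.25–256 µg/mL from a DMSO/water stock, with 10³/mL inoculum.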

In series [10] the test system is Candida. The experiment in a line: Tested in vitro for antifungal activity against Candida species. at pH 5.8. In outline:
(§5)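 Liquid serial-dilution MIC against 3 freshly isolated clinical Candida strains (two C. glabrata, one C. krusei) in Sabouraud broth at pH 7.2 or 5.8. Inoculum was 10³/mL after 18 h pre-culture at 37 °C, read at 24 h, 37 °C. Range was 0.25–256 μg/mL. Endpoint was no visible growth versus a DMSO/water blank.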

Series [11] relates to Candida. Put plainly: Tested in vitro for antifungal activity at pH 5.8; range is >250. The essentials:
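Serial two-fold broth dilution was run in Sabouraud broth at pH 5.8 over 0.25–256 µg/mL, against clinical Candida isolates (40 C. albicans; 2 C. glabrata plus 1 C. krusei). Inoculum was 10³/mL after 18 h pre-culture at 37 °C. No visible growth versus a DMSO/water blank was read at 24 h, 37 °C; the range spans per-strain MICs.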

The subject of series [12] is Candida. The experiment in a line: Tested in vitro for antifungal activity against Candida species. at pH 5.8; (percent of resistant species at 256 ug/mL). In outline:
as §1

In series [13] the test system is Candida albicans. Put plainly: In vitro antifungal activity against 40 strains at pH 7.2,(percent of resistant species at 256 ug/mL). The essentials: as §3
The test system of series [14] is Candida. Put plainly: Tested in vitro for antifungal activity against candida Spp (Candida glabrata, Candida krusei) at pH 7.2 (percent of resistant species at 256 ug/mL). In outline: as §1
The subject of series [15] is Candida albicans. Put plainly: In vitro antifungal activity against 40 strains at pH 7.2. In outline: (§6)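 Inocula were 10³/mL, pre-grown 18 h at 37 °C. MIC is the lowest concentration with no visible growth versus a DMSO/water blank at 24 h, 37 °C. The mean MIC is ΣMICi over the total strain number; MIC50/MIC90 cover 50%/90% of strains.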
For series [16], the system named is Candida albicans. The experiment in a line: In vitro antifungal activity against 40 strains at pH 7.2 minimum inhibitory concentration. In outline:
as §6

Series [17] concerns Candida. The experiment in a line: In vitro antifungal activity against candida Spp (Candida glabrata, Candida krusei) at pH 5.8,(percent of resistant species at 256 ug/mL). In outline:
as §1

For series [18], the system named is Candida. The experiment in a line: Tested In vitro for antifungal activity against candida Spp (Candida glabrata, Candida krusei) at pH 7.2. In outline: (§7)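 Inocula were 10³/mL, pre-grown 18 h at 37 °C. MIC is the lowest concentration with no visible growth versus a blank at 24 h, 37 °C. The mean MIC is ΣMICi over the strain number; MIC50/MIC90 are also reported.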

Series [19] relates to Candida albicans. The experiment in a line: In vitro antifungal activity against 40 strains at pH 5.8,(percent of resistant species at 256 ug/mL). In outline:
as §3

Series [20] concerns Candida albicans. The experiment in a line: Tested In vitro for antifungal activity at pH 5.8.
In series [21] the test system is Candida. Put plainly: Tested In vitro for antifungal activity against candida Spp (Candida glabrata, Candida krusei) at pH 5.8. The essentials:
as §7

In series [22] the test system is Candida. Put plainly: Tested in vitro for antifungal activity against Candida species. at pH 5.8; value ranges from <0.25 to 0.25. The essentials: as §4
Series [23] deals with Candida. The experiment in a line: Tested In vitro for antifungal activity against Candida species. at pH 7.2; (percent of resistant species at 256 ug/mL). In outline: as §1
Series [24] relates to Candida. The experiment in a line: Tested In vitro for antifungal activity against Candida species. at pH 7.2. In outline:
as §5

Series [25] deals with Candida albicans. The experiment in a line: In vitro antifungal activity against 40 strains of Candida albicans at pH 7.2; (percent of resistant species (R) at 256 ug/mL). In outline: as §3
In series [26] the test system is Candida albicans. Put plainly: In vitro antifungal activity against 40 strains of Candida albicans at pH 7.2; minimum inhibitory concentration; value ranges from <0.25 to 16. In outline: as §2
The test system of series [27] is Candida albicans. The experiment in a line: In vitro antifungal activity against 40 strains of Candida albicans at pH 5.8; value ranges from <0.25 to 8. The essentials:
as §2

The subject of series [28] is Candida. The experiment in a line: Tested In vitro for antifungal activity against Candida species. at pH 7.2; (range is from 0.5 to 1). The essentials:
as §5

Chain of Lanosterol 14-alpha demethylase (P10613 whole entry): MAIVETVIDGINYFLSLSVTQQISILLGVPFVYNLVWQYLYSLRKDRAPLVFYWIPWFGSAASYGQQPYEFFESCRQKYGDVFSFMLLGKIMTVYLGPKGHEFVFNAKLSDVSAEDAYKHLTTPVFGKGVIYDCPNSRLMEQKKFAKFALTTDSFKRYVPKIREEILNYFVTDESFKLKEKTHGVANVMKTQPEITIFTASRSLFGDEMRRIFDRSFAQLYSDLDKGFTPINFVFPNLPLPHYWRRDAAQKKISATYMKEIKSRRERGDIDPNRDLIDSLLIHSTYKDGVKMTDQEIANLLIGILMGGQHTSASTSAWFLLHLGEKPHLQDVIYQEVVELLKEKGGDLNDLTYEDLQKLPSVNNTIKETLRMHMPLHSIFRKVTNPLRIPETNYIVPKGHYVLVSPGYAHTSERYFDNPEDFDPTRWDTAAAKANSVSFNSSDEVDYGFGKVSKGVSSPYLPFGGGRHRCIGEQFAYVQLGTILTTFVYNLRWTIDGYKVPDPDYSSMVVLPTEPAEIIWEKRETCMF

Turning to `Clc1ccc(-c2c[nH]cc2[C@@H](c2ccc(Cl)cc2Cl)n2cncn2)cc1`, the Ratio in series [1] is 49. The Resistance in the series with Candida [2] came to 100%; in the series with Candida albicans [5], 68%; in the series on Candida albicans [8] it was 97%; with Candida [12], 100%. Besides, the MIC was 128 µg/mL (≈ 317 µM) against Candida albicans [3] and 209 µg/mL (≈ 519 µM) with Candida albicans [6]. Moreover, the MIC50 in the series with Candida albicans [3], against Candida albicans [6], in the series on Candida [9] and with Candida [10] was more than 256 µg/mL throughout. Further, the MIC90 against Candida albicans [3], in the series with Candida albicans [6], against Candida [9] and with Candida [10] was more than 256 µg/mL each time. Further, the Range in the series on Candida albicans [4], with Candida albicans [7], in the series with Candida [9] and in the series with Candida [11] was more than 256 µg/mL in each case.

For the compound `c1ccc(-c2ccc(C(c3ccccc3)n3ccnc3)cc2)cc1` (centres undefined) [BIFONAZOLE], the Resistance in the series with Candida albicans [13], in the series with Candida [14], with Candida [17] and with Candida albicans [19] was 0% each time. Also, the MIC amounted to 2.44 µg/mL (≈ 7.86 µM) against Candida albicans [15], 4.16 µg/mL (≈ 13.4 µM) with Candida [18], 5.85 µg/mL (≈ 18.8 µM) in the series with Candida albicans [20] and 4 µg/mL (≈ 12.9 µM) in the series on Candida [21]. In addition, the MIC50 against Candida albicans [15] was found to be 2 µg/mL (≈ 6.44 µM); with Candida [18], 4 µg/mL (≈ 12.9 µM); against Candida albicans [20], 2 µg/mL (≈ 6.44 µM); against Candida [21] it was 4 µg/mL (≈ 12.9 µM). For the same compound, the MIC90 against Candida albicans [15] stood at 4 µg/mL (≈ 12.9 µM); with Candida [18], 8 µg/mL (≈ 25.8 µM); with Candida albicans [20], 4 µg/mL (≈ 12.9 µM); against Candida [21], 32 µg/mL (≈ 103 µM). For the same compound, the Range in the series on Candida albicans [16] was found to be 0.5 µg/mL; with Candida [18], 0.5 µg/mL; in the series on Candida albicans [20], 1 µg/mL; in the series on Candida [21], 2 µg/mL.

Consider `Clc1ccc(COC(Cn2ccnc2)c2ccc(Cl)cc2Cl)c(Cl)c1` (centres undefined) [MICONAZOLE], for which the Range in the series on Candida [22] is less than 0.25 µg/mL; in the series with Candida albicans [26], 16 µg/mL; in the series on Candida albicans [27], less than 8 µg/mL; in the series on Candida [28], 1 µg/mL. In addition, the MIC with Candida albicans [3] was determined as 1.16 µg/mL (≈ 2.79 µM); against Candida [24], 0.83 µg/mL (≈ 1.99 µM); against Candida albicans [6] it was 0.57 µg/mL (≈ 1.37 µM); with Candida [10], 0.156 µg/mL (≈ 0.375 µM). Moreover, the MIC50 stood at 0.5 µg/mL (≈ 1.2 µM) with Candida albicans [3], 1 µg/mL (≈ 2.4 µM) in the series with Candida [24], 0.5 µg/mL (≈ 1.2 µM) in the series with Candida albicans [6] and 0.5 µg/mL (≈ 1.2 µM) against Candida [10]. Besides, the MIC90 came out at 2 µg/mL (≈ 4.81 µM) with Candida albicans [3], 1 µg/mL (≈ 2.4 µM) with Candida [24], 2 µg/mL (≈ 4.81 µM) against Candida albicans [6] and 8 µg/mL (≈ 19.2 µM) against Candida [10]. Moreover, the Resistance with Candida [23], in the series on Candida albicans [25], in the series with Candida albicans [5] and in the series with Candida [12] was 0% in each case.
